Active and inactive are the calls of the source. The rule behind the calls is not given here.
How the values were obtained:
Assay type in all cases: functional, cell-based
A549 = assay: Cytotoxicity against human A549 cells after 24 hrs by SRB assay; settings: for IC50: A549, 24 h
Summary of the method: (§1)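 Cytotoxicity against the tumor cell lines was read out by the SRB method, with adriamycin run as the positive control.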

MGC-803 = assay: Cytotoxicity against human MGC803 cells after 24 hrs by SRB assay; settings: for IC50: MGC-803, 24 h; summary of the method: as §1
HL-60 = assay: Cytotoxicity against human HL60 cells after 72 hrs by MTT assay; settings: for IC50: HL-60, 72 h
K562 = assay: Cytotoxicity against human K562 cells after 72 hrs by MTT assay; settings: for IC50: K562, 72 h
HCT-116 = assay: Cytotoxicity against human HCT116 cells after 72 hrs by MTT assay; settings: for IC50: HCT-116, 72 h

Row | SMILES | IC50 (A549) | IC50 (MGC-803) | Activity (HL-60) | Activity (K562) | Activity (A549) | Activity (HCT-116) | Activity (MGC-803) | IC50 (HL-60) | IC50 (K562) | IC50 (HCT-116)
1 | COc1cccc2c1C(=O)c1c(O)c3c(c(O)c1C2=O)C[C@@](O)(C(=O)CO)C[C@@H]3O[C@H]1C[C@H](N)[C@H](O)[C@H](C)O1 [DOXORUBICIN] | 0.16 µM | 0.17 µM |  |  |  |  |  |  |  | 
2 | O=C1C[C@@H]2S[C@@]34C[C@@H]1[C@@H]([C@H]2O)N3C(=O)[C@@]12C[C@H]3C(=O)C[C@H](S1)[C@H](O)[C@H]3N2C4=O |  |  | inactive | inactive | inactive | inactive | inactive |  |  | 
3 | O=C1C[C@H]2SS[C@@]34C[C@@H]1[C@@H]([C@H]2O)N3C(=O)[C@@]12C[C@H]3C(=O)C[C@@H](S1)[C@H](O)[C@H]3N2C4=O |  |  | inactive | inactive | inactive | inactive | inactive |  |  | 
4 | O=C1C=C[C@H](O)[C@@H]2[C@@H]1C[C@@]13SS[C@]4(C[C@@H]5C(=O)C=C[C@H](O)[C@H]5N4C1=O)C(=O)N23 [EPICORAZINE A] | 2.3 µM | 2.7 µM |  |  |  |  |  | 0.05 µM | 1.5 µM | 0.33 µM
5 | O=C1C[C@@H]2SS[C@@]34C[C@@H]1[C@@H]([C@H]2O)N3C(=O)[C@@]12C[C@H]3C(=O)[C@H](S1)[C@H](O)[C@H](O)[C@H]3N2C4=O |  |  | inactive | inactive | inactive | inactive | inactive |  |  | 
6 | O=C1C[C@H](O)[C@H](O)[C@@H]2[C@H]1C[C@@]13SS[C@]4(C[C@H]5C(=O)C[C@H](O)[C@H](O)[C@H]5N4C1=O)C(=O)N23 |  |  | inactive | inactive | inactive | inactive | inactive |  |  | 
7 | O=C1N2[C@H]3[C@H](C[C@]24SS[C@]12C[C@H]1[C@@H]([C@@H](O)CC[C@@H]1O)N2C4=O)[C@@H](O)CC[C@@H]3O |  |  | inactive | inactive | inactive | inactive | inactive |  |  | 
8 | O=C1C[C@H]2S[C@@]34C[C@@H]1[C@@H]([C@H]2O)N3C(=O)[C@@]12C[C@H]3C(=O)[C@@H](S1)[C@H](O)[C@H](O)[C@H]3N2C4=O |  |  | inactive | inactive | inactive | inactive | inactive |  |  | 
9 | O=C1C=C[C@H](O)[C@@H]2[C@@H]1C[C@@]13SS[C@]4(C[C@H]5C(=O)C[C@H](O)[C@H](O)[C@H]5N4C1=O)C(=O)N23 | > 10 µM | 3.4 µM |  |  |  |  |  | 3.5 µM | > 10 µM | 7.1 µM
10 | CS[C@@]1(Cc2ccccc2)NC(=O)[C@]2(SC)CC3=CC=C[C@H](O)[C@H]3N2C1=O | > 10 µM | 8.5 µM |  |  |  |  |  | > 10 µM | > 10 µM | > 10 µM
11 | O=C1C[C@@H]2SS[C@@]34C[C@@H]1[C@@H]([C@H]2O)N3C(=O)[C@@]12C[C@H]3C(=O)C[C@H](SS1)[C@H](O)[C@H]3N2C4=O |  |  | inactive | inactive | inactive | inactive | inactive |  |  | 
12 | CS[C@@]12CC3=CC=C[C@H](O)[C@H]3N1C(=O)/C(=C/c1ccccc1)NC2=O |  |  | inactive | inactive | inactive | inactive | inactive |  |  | 
13 | O=C1C=C[C@H](O)[C@@H]2[C@@H]1C[C@@]13SS[C@]4(C[C@H]5C(=O)C=C[C@H](O)[C@H]5N4C1=O)C(=O)N23 | > 10 µM | 5.2 µM |  |  |  |  |  | 1.6 µM | 4.6 µM | > 10 µM
14 | CS[C@@]12C[C@@H]3C(=O)C=C[C@H](O)[C@H]3N1C(=O)[C@]1(SC)C[C@@H]3C(=O)C=C[C@H](O)[C@H]3N1C2=O | > 10 µM | 4.2 µM |  |  |  |  |  | 3.5 µM | > 10 µM | 4 µM

Reference: ChEMBL document CHEMBL3102766, “Thiodiketopiperazines from the marine-derived fungus Phoma sp. OUCMDZ-1847” (J Nat Prod, 2014)
